These results are taken from ChEMBL document CHEMBL4028911, “Discovery of a Small-Molecule Bromodomain-Containing Protein 4 (BRD4) Inhibitor That Induces AMP-Activated Protein Kinase-Modulated Autophagy-Associated Cell Death in Breast Cancer” (J Med Chem, 2017).

SMILES strings stand for the structures. Calls of active or inactive are those of the source. The calls are words filed in the database; no cut-off is given here.

Data set [1] concerns the target T1, Bromodomain-containing protein 4 (Homo sapiens, UniProt O60885). As to the kind of experiment: Inhibition of BRD4 in human MDA-MB-231 cells assessed as increase in ATG13 phosphorylation at ser318 at 3 uM up to 36 hrs by Western blot analysis. It counts as cell-based. The method, boiled down:
(§1)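 MCF-7 (1.5 μM) or MDA-MB-231 (3 μM) cells treated for indicated times. Adherent and floating cells lysed in RIPA with 1 mM PMSF. Equal protein run on 10-15% SDS-PAGE, blotted to PVDF, blocked in milk or BSA, HRP/ECL detection. β-actin loading control.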
(In general: In western blotting, separated proteins are transferred to a membrane and probed.)

Data set [2] concerns the target T2, Serine/threonine-protein kinase ULK1 (Homo sapiens) (UniProt O75385).
T2 sequence (whole entry): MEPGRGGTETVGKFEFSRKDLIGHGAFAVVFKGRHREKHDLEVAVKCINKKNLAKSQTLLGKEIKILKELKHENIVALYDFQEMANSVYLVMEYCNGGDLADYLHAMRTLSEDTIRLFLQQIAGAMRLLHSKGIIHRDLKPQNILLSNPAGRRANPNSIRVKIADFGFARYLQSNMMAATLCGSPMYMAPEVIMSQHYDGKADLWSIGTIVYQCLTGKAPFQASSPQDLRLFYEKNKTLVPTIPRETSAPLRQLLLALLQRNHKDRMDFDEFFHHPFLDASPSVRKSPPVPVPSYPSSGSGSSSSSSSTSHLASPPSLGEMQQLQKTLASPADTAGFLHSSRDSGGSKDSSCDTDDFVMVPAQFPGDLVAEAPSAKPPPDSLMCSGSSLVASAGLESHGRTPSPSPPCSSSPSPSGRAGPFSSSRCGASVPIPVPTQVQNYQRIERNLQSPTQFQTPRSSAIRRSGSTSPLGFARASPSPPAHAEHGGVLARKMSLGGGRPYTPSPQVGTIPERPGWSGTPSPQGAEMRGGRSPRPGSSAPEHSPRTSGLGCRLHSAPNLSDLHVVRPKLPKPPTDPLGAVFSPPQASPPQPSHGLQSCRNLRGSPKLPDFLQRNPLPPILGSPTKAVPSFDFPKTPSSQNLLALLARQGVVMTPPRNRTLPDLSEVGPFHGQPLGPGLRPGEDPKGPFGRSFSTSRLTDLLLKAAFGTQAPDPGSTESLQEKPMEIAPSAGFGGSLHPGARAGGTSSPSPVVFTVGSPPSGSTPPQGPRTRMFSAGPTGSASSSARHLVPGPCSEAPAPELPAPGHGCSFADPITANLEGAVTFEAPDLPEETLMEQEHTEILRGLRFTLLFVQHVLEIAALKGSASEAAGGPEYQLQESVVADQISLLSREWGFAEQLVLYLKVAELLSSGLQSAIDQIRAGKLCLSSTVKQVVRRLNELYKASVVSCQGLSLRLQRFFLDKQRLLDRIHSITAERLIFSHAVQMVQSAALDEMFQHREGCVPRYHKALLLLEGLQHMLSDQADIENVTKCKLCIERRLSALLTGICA
As to the kind of experiment: Activation of recombinant human ULK1 (1 to 649 residues) expressed in baculovirus infected Sf9 cells at 1 to 10^6 nM using MBP as substrate after 60 mins in presence of ATP by […] assay. The method, boiled down:
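ADP-Glo luminescent kinase assay; AMPK or ULK1 enzyme, substrate, ATP and compound diluted in 40 mM Tris pH 7.5, 20 mM MgCl2, 0.1 mg/ml BSA, 50 µM DTT. Enzyme (10 ng) mixed with MBP (0.1 µg/µl)/ATP (10 µM) and compound, 60 min at room temperature. ADP-Glo reagent 40 min, then detection reagent 30 min, luminescence read; signal rises with kinase activity.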

Data set [3] deals with Mus musculus. As to the kind of experiment: In vivo inhibition of BRD4 expression in BALB/c mouse xenografted with human MDA-MB-231 cells at 100 mg/kg, ig administered once a day for 27 days by Western blot analysis. The class given is functional, organism-based. The method, boiled down: (§2)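 Tumor tissues excised from MCF-7 or MDA-MB-231 xenograft mice were lysed and analysed by western blot for BRD4, c-Myc, LC3 and cleaved caspase-3.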
(Xenograft models place foreign cells or tissue in a host animal.)

Another data set relates to MDA-MB-231. Briefly: Effect on AKT expression in human MDA-MB-231 cells at 3 uM measured up to 36 hrs by Western blot analysis. It counts as ADME, cell-based. Particulars: mda-mb-231, 36 h. The method, boiled down: (§3)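 MCF-7 (1.5 µM) or MDA-MB-231 (3 µM) cells treated for indicated times. Adherent and floating cells lysed in RIPA with 1 mM PMSF, 4°C for 1 h. Equal protein run on 10-15% SDS-PAGE, transferred to PVDF, blocked with milk or BSA, probed with primary then HRP secondary antibodies, ECL detection; β-actin as loading control.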

The target of data set [4] is T1, Bromodomain-containing protein 4. As to the kind of experiment: Inhibition of BRD4 in human MDA-MB-231 cells assessed as downregulation of c-Myc expression at 3 uM measured up to 36 hrs by Western blot analysis. It counts as cell-based. The procedure, abridged:
as §1

Data set [5] relates to Mus musculus. Briefly: Induction of LC3 accumulation in BALB/c mouse xenografted with human MCF7 cells at 100 mg/kg, ig administered once a day for 24 days by Western blot analysis. The class given is functional, organism-based. The procedure, abridged:
as §2

In data set [6] the target is T1, Bromodomain-containing protein 4. As to the kind of experiment: Inhibition of BRD4 in human MDA-MB-231 cells assessed as increase in ULK1 phosphorylation at ser317 at 3 uM up to 36 hrs by Western blot analysis. The class given is cell-based. The procedure, abridged:
as §1

The subject of data set [7] is Mus musculus. As to the kind of experiment: In vivo inhibition of c-Myc expression in BALB/c mouse xenografted with human MDA-MB-231 cells at 100 mg/kg, ig administered once a day for 27 days by Western blot analysis. The class given is functional, organism-based. The method, boiled down:
as §2

The target in data set [8] is AMP-activated protein kinase, AMPK (Homo sapiens) (UniProt P54646+O43741+P54619+Q9UGJ0+Q9Y478+Q13131+Q9UGI9). As to the kind of experiment: Inhibition of AMPK (unknown origin) at 1 to 10^6 nM using MBP as substrate after 60 mins in presence of ATP by ADO-Glo assay.
Data set [9] has as its system MCF7. Briefly: Downregulation of HMGB1 expression in human MCF7 cells at 1.5 uM measured up to 24 hrs by Western blot analysis. The class given is functional, cell-based. The procedure, abridged:
as §3

The test system of data set [10] is MCF7. Briefly: Effect on mTOR expression in human MCF7 cells at 1.5 uM measured up to 36 hrs by Western blot analysis. It counts as ADME, cell-based. Particulars: mcf7, 36 h. The method, boiled down:
as §3

Data set [11] relates to Mus musculus. Briefly: In vivo inhibition of BRD4 expression in BALB/c mouse xenografted with human MCF7 cells at 100 mg/kg, ig administered once a day for 24 days by Western blot analysis. It counts as functional, organism-based. The procedure, abridged: as §2
In data set [12] the target is T1, Bromodomain-containing protein 4. As to the kind of experiment: Inhibition of BRD4 in human MDA-MB-231 cells assessed as induction of AMPKalpha phosphorylation at thr172 at 3 uM measured up to 36 hrs by Western blot analysis. It counts as cell-based. The method, boiled down:
as §1

The test system of data set [13] is MCF7. As to the kind of experiment: Induction of autophagy in human MCF7 cells assessed as LC3 lipidation at 1.5 uM in presence of ATG5 siRNA by Western blot analysis. The class given is functional, cell-based.
The test system of data set [14] is MCF7. Briefly: Induction of autophagy in human MCF7 cells assessed as downregulation of p62/SQSTM1 expression at 1.5 uM measured up to 36 hrs by Western blot analysis. It counts as functional, cell-based. The method, boiled down: as §3
Data set [15] deals with T2, Serine/threonine-protein kinase ULK1 (Homo sapiens). As to the kind of experiment: Inhibition of recombinant human ULK1 (1 to 649 residues) expressed in baculovirus infected Sf9 cells at 1 to 10^6 nM using MBP as substrate after 60 mins in presence of ATP by ADO-Glo assay.

In the case of `Cc1cc(-c2nc3sc4c(c3c(=O)[nH]2)CCN(C)C4)cc(C)c1O`, the inhibition entry in [1], in data set [4], in data set [6] and in data set [12] was “Active” throughout. Besides, the outcome (in [2]; in the data set with MCF7 [13]) was inactive. In addition, the outcome in the data set with Mus musculus [3], with Mus musculus [5], in the data set on Mus musculus [7], in the data set with MCF7 [9], in the data set with Mus musculus [11] and in the data set on MCF7 [14] was Active. Besides, the Activity result in the data set on MDA-MB-231 and in the data set on MCF7 [10] was “Non-Toxic” throughout. In addition, the inhibition entry in data set [8] and in data set [15] was “inactive” in each case.
